Measurements as given in ChEMBL document CHEMBL5678799 (Biochem J, 2009).
Calls of active or inactive are those of the source. The rule behind the calls is not given here.

Columns and labels:
[1] = biological target: Mitogen-activated protein kinase 15 (Homo sapiens) (UniProt Q8TD08); test: Inhibition of recombinant human N-terminal His6-tagged ERK8 (2 to 544 residues) expressed in baculovirus infected Sf21 cells assessed as remaining activity at 10 uM using MBP as substrate incubated for 30 mins in presence of [gamma-33P]ATP by filter binding method relative to control
Outline: (§1)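 Radiometric kinase panel run robotically at room temperature (21 °C) for 30 min, linear in time and enzyme. […] Activity is expressed as percent of control without compound, from triplicate determinations ± S.D.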

[2] = biological target: SRSF protein kinase 1 (Homo sapiens) (UniProt Q96SB4); test: Inhibition of recombinant human N-terminal GST-tagged SRPK1 (2 to 654 residues) expressed in Escherichia coli assessed as remaining activity at 10 uM using RSRSRSRSRSRSRSR as substrate incubated for 30 mins in presence of [gamma-33P]ATP by filter binding assay relative to control
Outline: (§2)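 Incubation was 30 min at room temperature (21 °C) under conditions linear with time and enzyme amount. Activity is reported as percent of control lacking compound, triplicate mean ± S.D.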

[3] = biological target: Mitogen-activated protein kinase; ERK1/ERK2 (Homo sapiens) (UniProt P27361+P28482); test: Inhibition of ERK1/2 in serum starved/PMA-stimulated HEK293 cells assessed as reduction in RSK phosphorylation at T573 residues at 1 uM incubated for 30 mins by immunoblot analysis; assay type: cell-based
Chain of Mitogen-activated protein kinase; ERK1/ERK2 (Homo sapiens) (P27361 whole entry, looked up, the tested form may be a part): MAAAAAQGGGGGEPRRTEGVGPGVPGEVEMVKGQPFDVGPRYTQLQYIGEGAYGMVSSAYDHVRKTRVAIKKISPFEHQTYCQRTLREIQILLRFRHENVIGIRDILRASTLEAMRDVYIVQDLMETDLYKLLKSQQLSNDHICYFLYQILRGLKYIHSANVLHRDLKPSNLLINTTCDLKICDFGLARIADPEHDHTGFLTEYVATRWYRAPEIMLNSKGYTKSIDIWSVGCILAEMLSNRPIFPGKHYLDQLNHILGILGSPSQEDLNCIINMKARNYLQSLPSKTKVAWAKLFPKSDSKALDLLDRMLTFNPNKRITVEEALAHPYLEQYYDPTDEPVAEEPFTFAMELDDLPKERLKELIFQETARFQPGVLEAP
Chain of Mitogen-activated protein kinase; ERK1/ERK2 (Homo sapiens) (P28482 whole entry, looked up, the tested form may be a part): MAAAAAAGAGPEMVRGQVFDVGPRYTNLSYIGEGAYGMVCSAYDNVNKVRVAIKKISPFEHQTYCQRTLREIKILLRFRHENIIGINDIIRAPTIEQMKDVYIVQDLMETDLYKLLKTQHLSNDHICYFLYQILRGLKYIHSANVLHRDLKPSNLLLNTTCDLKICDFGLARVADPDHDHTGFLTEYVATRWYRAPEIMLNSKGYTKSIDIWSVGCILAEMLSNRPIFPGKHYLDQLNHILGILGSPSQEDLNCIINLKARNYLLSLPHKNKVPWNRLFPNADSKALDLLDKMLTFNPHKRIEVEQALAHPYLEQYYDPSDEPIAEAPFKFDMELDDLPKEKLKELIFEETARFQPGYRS

[4] = biological target: Inhibitor of nuclear factor kappa-B kinase subunit beta (Homo sapiens) (UniProt O14920); test: Inhibition of recombinant human N-terminal His6-tagged IKKbeta (1 to 736 residues) expressed in baculovirus infected Sf21 cells assessed as remaining activity at 1 uM using LDDRHDSGLDSMKDEEY as substrate incubated for 30 mins in presence of [gamma-33P]ATP by filter binding method relative to control
Outline: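 Profiling-centre panel assay performed robotically at 21 °C for 30 min, linear with time and enzyme. […] Values are percent of compound-free control activity, the mean of triplicates ± S.D.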

[5] = tested on: Ribosomal protein S6 kinase beta-1 (Homo sapiens), P23443 [T412E]; test: (§3) Inhibition of recombinant human His6-tagged S6K1 T412E mutant (1 to 421 residues) expressed in baculovirus infected Sf21 cells assessed as remaining activity at 10 uM using KKRNRTLTV as substrate incubated for 30 mins in presence of [gamma-33P]ATP by filter binding method relative to control
Outline: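 Incubations ran robotically for 30 min at room temperature (21 °C) under linear conditions. Results are percent activity remaining versus controls without compound, as the mean of triplicates ± S.D.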

mTORC1 (Homo sapiens) = mTORC1 (Homo sapiens) (UniProt P42345+Q8N122+Q9BVC4); settings: HEK293, dose 30.0 nM, time 30.0 min
Chain of mTORC1 (Homo sapiens) (Q8N122 whole entry, looked up, other chains not shown, the tested form may be a part): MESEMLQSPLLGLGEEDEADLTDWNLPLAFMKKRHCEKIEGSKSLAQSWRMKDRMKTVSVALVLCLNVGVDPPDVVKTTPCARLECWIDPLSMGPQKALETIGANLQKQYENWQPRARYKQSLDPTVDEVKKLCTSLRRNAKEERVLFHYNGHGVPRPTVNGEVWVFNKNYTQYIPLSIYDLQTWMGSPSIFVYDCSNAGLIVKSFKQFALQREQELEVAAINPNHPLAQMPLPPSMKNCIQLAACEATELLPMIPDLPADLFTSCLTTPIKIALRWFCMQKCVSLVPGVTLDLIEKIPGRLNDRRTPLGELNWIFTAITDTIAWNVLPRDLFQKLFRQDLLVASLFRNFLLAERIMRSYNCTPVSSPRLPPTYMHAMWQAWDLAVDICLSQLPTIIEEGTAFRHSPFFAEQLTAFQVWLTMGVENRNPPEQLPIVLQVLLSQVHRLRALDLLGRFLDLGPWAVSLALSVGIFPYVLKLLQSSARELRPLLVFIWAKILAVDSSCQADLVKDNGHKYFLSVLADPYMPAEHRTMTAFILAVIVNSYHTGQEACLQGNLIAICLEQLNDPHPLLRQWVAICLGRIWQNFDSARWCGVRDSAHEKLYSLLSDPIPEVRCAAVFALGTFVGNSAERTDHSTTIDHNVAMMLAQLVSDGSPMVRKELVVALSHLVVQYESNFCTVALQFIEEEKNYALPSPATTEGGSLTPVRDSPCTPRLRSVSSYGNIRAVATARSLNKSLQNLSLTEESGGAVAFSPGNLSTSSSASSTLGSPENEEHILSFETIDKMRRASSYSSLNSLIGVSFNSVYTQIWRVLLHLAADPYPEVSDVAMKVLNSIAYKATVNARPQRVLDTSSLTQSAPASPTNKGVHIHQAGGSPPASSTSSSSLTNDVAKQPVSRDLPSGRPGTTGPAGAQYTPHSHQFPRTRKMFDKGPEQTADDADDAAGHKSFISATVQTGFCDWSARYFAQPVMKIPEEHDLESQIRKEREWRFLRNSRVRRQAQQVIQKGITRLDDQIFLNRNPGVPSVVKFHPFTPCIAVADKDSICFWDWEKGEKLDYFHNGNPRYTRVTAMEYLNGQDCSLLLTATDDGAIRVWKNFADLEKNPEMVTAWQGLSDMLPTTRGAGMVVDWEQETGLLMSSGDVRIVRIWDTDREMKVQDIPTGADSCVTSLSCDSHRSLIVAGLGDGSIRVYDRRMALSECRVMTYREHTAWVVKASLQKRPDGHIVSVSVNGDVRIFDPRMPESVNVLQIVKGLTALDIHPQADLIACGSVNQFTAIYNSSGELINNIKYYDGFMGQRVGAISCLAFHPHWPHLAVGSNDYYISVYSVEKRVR
Chain of mTORC1 (Homo sapiens) (Q9BVC4 whole entry, looked up, other chains not shown, the tested form may be a part): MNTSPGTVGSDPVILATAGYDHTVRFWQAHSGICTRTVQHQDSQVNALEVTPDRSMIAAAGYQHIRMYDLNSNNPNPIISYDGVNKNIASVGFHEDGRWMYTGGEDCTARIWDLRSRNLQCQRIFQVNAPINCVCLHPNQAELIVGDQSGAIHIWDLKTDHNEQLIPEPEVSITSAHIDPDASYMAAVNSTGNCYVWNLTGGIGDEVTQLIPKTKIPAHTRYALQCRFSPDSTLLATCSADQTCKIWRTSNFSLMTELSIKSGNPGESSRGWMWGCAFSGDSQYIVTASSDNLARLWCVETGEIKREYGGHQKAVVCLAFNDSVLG

[6] = biological target: Tyrosine-protein kinase BTK (Homo sapiens) (UniProt Q06187); test: Inhibition of recombinant human N-terminal His6-tagged BTK (2 to 659 residues) expressed in baculovirus infected Sf21 cells assessed as remaining activity at 10 uM using KVEKIGEGTYGVVYK as substrate incubated for 30 mins in presence of [gamma-33P]ATP by filter binding method relative to control; outline: as §2
[7] = biological target: Homeodomain-interacting protein kinase 2 (Homo sapiens) (UniProt Q9H2X6); test: Inhibition of recombinant human N-terminal GST-tagged HIPK2 (165 to 564 residues) expressed in Escherichia coli assessed as remaining activity at 10 uM using MBP as substrate incubated for 30 mins in presence of [gamma-33P]ATP by filter binding method relative to control; outline: as §1
Chain of Homeodomain-interacting protein kinase 2 (Homo sapiens) (Q9H2X6 whole entry, looked up, the tested form may be a part): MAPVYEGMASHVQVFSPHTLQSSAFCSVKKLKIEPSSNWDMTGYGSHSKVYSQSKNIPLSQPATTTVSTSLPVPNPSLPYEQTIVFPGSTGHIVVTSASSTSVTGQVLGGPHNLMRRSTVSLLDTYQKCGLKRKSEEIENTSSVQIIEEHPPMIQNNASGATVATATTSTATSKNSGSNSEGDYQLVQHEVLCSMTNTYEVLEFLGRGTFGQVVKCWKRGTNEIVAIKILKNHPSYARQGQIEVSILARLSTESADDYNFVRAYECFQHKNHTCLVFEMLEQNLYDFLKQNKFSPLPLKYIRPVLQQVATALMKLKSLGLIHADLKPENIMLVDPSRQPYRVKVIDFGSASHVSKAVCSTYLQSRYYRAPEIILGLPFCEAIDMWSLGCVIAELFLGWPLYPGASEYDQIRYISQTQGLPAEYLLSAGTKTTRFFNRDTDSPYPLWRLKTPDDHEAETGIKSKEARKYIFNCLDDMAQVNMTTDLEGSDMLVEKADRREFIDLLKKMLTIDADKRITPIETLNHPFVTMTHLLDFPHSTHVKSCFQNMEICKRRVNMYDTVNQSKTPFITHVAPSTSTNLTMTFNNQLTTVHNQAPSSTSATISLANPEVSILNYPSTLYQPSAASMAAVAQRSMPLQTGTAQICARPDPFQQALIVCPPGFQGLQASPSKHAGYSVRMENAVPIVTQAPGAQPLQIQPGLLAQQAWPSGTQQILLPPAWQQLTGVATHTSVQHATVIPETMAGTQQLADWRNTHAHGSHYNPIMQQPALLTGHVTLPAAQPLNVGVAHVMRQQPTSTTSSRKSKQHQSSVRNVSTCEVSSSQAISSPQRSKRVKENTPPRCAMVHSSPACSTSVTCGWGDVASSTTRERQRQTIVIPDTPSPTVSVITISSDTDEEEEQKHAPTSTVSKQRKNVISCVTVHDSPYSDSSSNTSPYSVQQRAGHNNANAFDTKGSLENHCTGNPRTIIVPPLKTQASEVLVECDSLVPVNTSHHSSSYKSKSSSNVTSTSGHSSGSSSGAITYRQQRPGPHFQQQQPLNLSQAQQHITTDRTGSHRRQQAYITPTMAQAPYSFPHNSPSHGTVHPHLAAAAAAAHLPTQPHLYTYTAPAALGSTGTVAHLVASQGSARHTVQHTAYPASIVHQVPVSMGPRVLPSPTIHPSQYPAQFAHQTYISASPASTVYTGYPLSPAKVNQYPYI

[8] = tested on: RAC-alpha serine/threonine-protein kinase (Homo sapiens), P31749 [S473D]; test: as §3, with “AKT1 S473D” for “S6K1 T412E”, “(118” for “(1”, “480” for “421”, “crosstide peptide” for “KKRNRTLTV”
Outline: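 Radiometric panel assay run robotically at 21 °C for 30 min, linear in time and enzyme. […] Activity is expressed as percentage of the compound-omitted control, averaged from triplicates ± S.D.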

[9] = biological target: Serine/threonine-protein kinase PAK 4 (Homo sapiens) (UniProt O96013); test: Inhibition of recombinant human N-terminal GST-tagged PAK4 (2 to 519 residues) expressed in Escherichia coli assessed as remaining activity at 1 uM using RRRLSFAEPG as substrate incubated for 30 mins in presence of [gamma-33P]ATP by filter binding method relative to control; outline: as §1
[10] = biological target: Eukaryotic elongation factor 2 kinase (Homo sapiens) (UniProt O00418); test: Inhibition of recombinant human N-terminal GST-tagged EF2K (2 to 725 residues) expressed in Escherichia coli assessed as remaining activity at 10 uM using RKKFGESKTKTKEFL as substrate incubated for 30 mins in presence of [gamma-33P]ATP by filter binding method relative to control
Chain of Eukaryotic elongation factor 2 kinase (Homo sapiens) (O00418 whole entry, the tested form may be a part): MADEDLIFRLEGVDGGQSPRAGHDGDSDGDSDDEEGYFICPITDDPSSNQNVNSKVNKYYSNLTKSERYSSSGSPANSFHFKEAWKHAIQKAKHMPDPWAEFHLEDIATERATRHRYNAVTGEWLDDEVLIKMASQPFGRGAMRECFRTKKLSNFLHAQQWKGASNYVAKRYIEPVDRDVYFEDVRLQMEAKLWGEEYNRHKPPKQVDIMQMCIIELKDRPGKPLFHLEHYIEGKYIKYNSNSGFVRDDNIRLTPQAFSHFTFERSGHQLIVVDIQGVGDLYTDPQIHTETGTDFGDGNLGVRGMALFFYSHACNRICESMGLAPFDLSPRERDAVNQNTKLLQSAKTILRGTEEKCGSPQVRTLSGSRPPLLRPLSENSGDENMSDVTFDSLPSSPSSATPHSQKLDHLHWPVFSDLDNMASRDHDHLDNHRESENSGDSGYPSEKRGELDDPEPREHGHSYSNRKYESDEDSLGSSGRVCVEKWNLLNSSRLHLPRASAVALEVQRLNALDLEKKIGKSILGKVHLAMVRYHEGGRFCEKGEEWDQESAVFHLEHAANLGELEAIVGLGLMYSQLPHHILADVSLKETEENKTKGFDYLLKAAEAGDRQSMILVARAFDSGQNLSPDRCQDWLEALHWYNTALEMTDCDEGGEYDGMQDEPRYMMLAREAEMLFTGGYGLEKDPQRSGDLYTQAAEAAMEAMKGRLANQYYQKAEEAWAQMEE
Outline: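 Kinase panel run robotically at 21 °C for 30 min, linear in time and enzyme. […] Compound tested at 1 or 10 µM. Activity given as percentage of incubations without compound, mean of triplicates ± S.D.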

MEF = test: Induction of cell cycle arrest in mLST8 knockout MEF cells assessed as accumulation at G2 phase at 3 uM incubated for 1 to 3 days by propidium iodide staining based flow cytometric analysis (reference value: 14.1 +/- 0.69%); assay type: toxicity; settings: mouse, time 1-3 day
[11] = biological target: 3-phosphoinositide-dependent protein kinase 1 (Homo sapiens) (UniProt O15530); test: Inhibition of recombinant human His6-tagged PDK1 (52 to 556 residues) expressed in baculovirus infected Sf21 cells assessed as remaining activity at 10 uM using PDKtide as substrate incubated for 30 mins in presence of [gamma-33P]ATP by filter binding method relative to control
Outline: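 Robotic radiometric panel assay, 30 min at room temperature (21 °C), with 10 mM magnesium acetate. […] Compound at 1 or 10 µM. Residual activity expressed relative to compound-free control; triplicate average ± S.D.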

[12] = biological target: MAP kinase-interacting serine/threonine-protein kinase 2 (Homo sapiens) (UniProt Q9HBH9); test: Inhibition of recombinant human N-terminal GST/C-terminal His6-tagged MNK2alpha (2 to 465 residues) expressed in Escherichia coli assessed as remaining activity at 10 uM using eIF4E as substrate incubated for 30 mins in presence of [gamma-33P]ATP by filter binding method relative to control
Chain of MAP kinase-interacting serine/threonine-protein kinase 2 (Homo sapiens) (Q9HBH9 whole entry, looked up, the tested form may be a part): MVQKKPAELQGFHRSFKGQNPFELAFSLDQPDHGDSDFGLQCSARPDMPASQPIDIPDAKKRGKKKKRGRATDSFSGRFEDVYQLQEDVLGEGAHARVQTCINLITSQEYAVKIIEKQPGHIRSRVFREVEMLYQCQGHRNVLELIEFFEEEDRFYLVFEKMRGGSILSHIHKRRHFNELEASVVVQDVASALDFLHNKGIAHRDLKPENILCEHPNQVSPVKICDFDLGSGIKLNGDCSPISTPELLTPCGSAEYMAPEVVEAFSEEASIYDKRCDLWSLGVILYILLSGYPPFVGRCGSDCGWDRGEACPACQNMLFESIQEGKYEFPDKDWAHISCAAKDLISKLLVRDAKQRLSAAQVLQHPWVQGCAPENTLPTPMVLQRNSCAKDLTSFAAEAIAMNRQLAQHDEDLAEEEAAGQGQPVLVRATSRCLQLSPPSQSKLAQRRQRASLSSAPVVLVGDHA

[13] = biological target: Mitogen-activated protein kinase 11 (Homo sapiens) (UniProt Q15759); test: Inhibition of recombinant human N-terminal GST-tagged P38beta (1 to 364 residues) expressed in Escherichia coli assessed as remaining activity at 1 uM using MBP as substrate incubated for 30 mins in presence of [gamma-33P]ATP by filter binding method relative to control
Outline: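 Panel assays were run for 30 min at 21 °C, within the linear range for time and enzyme. […] Results are percent activity remaining relative to compound-free control, averaged from triplicate ± S.D.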

Question: How did the Activity [1] turn out when `COc1ccc(-c2ccc3c(N4CCOCC4)nc(N4C[C@@H](C)O[C@@H](C)C4)nc3n2)cc1CO` [Ku-0063794] was run?
Answer: 92%

Question: And the Activity [2]?
Answer: 94%

Question: What about the inhibition [3] of the same compound?
Answer: inactive

Question: And the Activity [4]?
Answer: 104%

Question: What about the Activity [5] of the same compound?
Answer: 98%

Question: What about the inhibition (mTORC1 (Homo sapiens)) of the same compound?
Answer: 50%

Question: And the Activity [6]?
Answer: 81%

Question: And the Activity [7]?
Answer: 89%

Question: What about the Activity [8] of the same compound?
Answer: 90%

Question: What about the Activity [9] of the same compound?
Answer: 110%

Question: What about the Activity [10] of the same compound?
Answer: 108%

Question: And the Activity (MEF)?
Answer: 13.3%

Question: What about the Activity [11] of the same compound?
Answer: 91%

Question: What about the Activity [12] of the same compound?
Answer: 92%

Question: And the Activity [13]?
Answer: 106%
